Reference: ChEMBL document CHEMBL3108701, “Isolation of arginase inhibitors from the bioactivity-guided fractionation of Byrsonima coccolobifolia leaves and stems” (J Nat Prod, 2014)

Assays:
[1] = target: T1, Arginase (Leishmania amazonensis, UniProt O96394); test: Inhibition of Leishmania amazonensis recombinant arginase expressed in Escherichia coli Rosetta (DE3) pLysS using L-arginine as substrate incubated for 10 mins prior to substrate addition measured after 10 mins by colorimetry
[2] = target: T1, Arginase; test: Noncompetitive inhibition of Leishmania amazonensis recombinant arginase expressed in Escherichia coli Rosetta (DE3) pLysS using L-arginine as substrate by Dixon reciprocal plot analysis
Procedure, shortened: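 His-tagged enzyme purified by Ni-NTA then DEAE anion exchange. Urea production from L-arginine measured in 50 mM CHES pH 9.6 at 37 °C. Enzyme was preincubated 10 min with inhibitor at three concentrations plus a no-inhibitor control. Substrate was then added at 6.25–72.0 mM and reacted for 10 min. Urea read by urease/salicylate–hypochlorite colorimetry at 600 nm, in duplicate. Inhibition type and Ki taken from reciprocal plots.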

[3] = target: Arginase (Leishmania amazonensis) (UniProt O96394); test: Noncompetitive inhibition of Leishmania amazonensis recombinant arginase expressed in Escherichia coli Rosetta (DE3) pLysS using L-arginine as substrate assessed as enzyme-substrate-inhibitor complex by Dixon reciprocal plot analysis
Procedure, shortened: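 Purified recombinant L. amazonensis arginase in 50 mM CHES pH 9.6, 37 °C, with urea read at 600 nm by urease-coupled colorimetry. Three inhibitor concentrations plus an uninhibited control were tested against L-arginine at 6.25–72.0 mM. Inhibition type, Ki and Kis were taken from double-reciprocal plots.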

Structure (SMILES) | IC50 [1] [µM] | Ki [2] [µM] | Kis [3] [µM]
O=c1c(O)c(-c2ccc(O)c(O)c2)oc2cc(O)cc(O)c12 [QUERCETIN] | 4 |  | 
C[C@H]1O[C@H](Oc2c(-c3cc(O)c(O)c(O)c3)oc3cc(O)cc(O)c3c2=O)[C@@H](O)[C@@H](O)[C@@H]1O | 2.4 | 3.8 | 1.9
C[C@@H]1O[C@@H](Oc2c(-c3ccc(O)c(O)c3)oc3cc(O)cc(O)c3c2=O)[C@H](O)[C@H](O)[C@H]1O [QUERCITRIN] | 12.2 | 7.9 | 7.2
Oc1cc(O)c2c(c1)O[C@H](c1ccc(O)c(O)c1)[C@@H](O)C2 [CIANIDANOL] | 1.7 | 0.6 | 
O=c1c(O)c(-c2cc(O)c(O)c(O)c2)oc2cc(O)cc(O)c12 [MYRICETIN] | 2.1 | 1.2 | 
Oc1cc(O)c2c(c1)O[C@H](c1ccc(O)c(O)c1)[C@H](O)C2 [(-)-EPICATECHIN] | 1.6 | 0.2 | 
O=c1c(O)c(-c2ccc(O)cc2)oc2cc(O)cc(O)c12 [KAEMPFEROL] | 55 |  | 

Further lines, with some results ahead:

IC50 [1] [µM] | Structure (SMILES) | Ki [2] [µM] | Kis [3] [µM]
35.1 | C[C@@H]1O[C@@H](O[C@@H]2Cc3c(O)cc(O)cc3O[C@H]2c2ccc(O)c(O)c2)[C@H](O)[C@H](O)[C@H]1O |  | 
2 | O=c1c(O[C@@H]2O[C@H](CO)[C@@H](O)[C@H](O)[C@H]2O)c(-c2ccc(O)c(O)c2)oc2cc(O)cc(O)c12 [ISOQUERCETIN] |  | 6.9
16.6 | COC1=Cc2c(cc(OC)c3cc(C)c(OC)cc23)C(C)(C)C1=O [TRIGONOSTEMONE] |  | 
121 | CC(=O)Oc1cc(OC(C)=O)c2c(=O)c(OC(C)=O)c(-c3ccc(OC(C)=O)c(OC(C)=O)c3)oc2c1 |  | 
224 | COc1c(O)cc(-c2oc3cc(O)cc(O)c3c(=O)c2O[C@@H]2O[C@@H](C)[C@H](O)[C@@H](O)[C@H]2O)cc1O |  | 
88.1 | COc1ccc(-c2oc3cc(O)cc(O)c3c(=O)c2O[C@@H]2O[C@@H](C)[C@H](O)[C@@H](O)[C@H]2O)cc1O |  | 
13.7 | COc1cc([C@H]2OC[C@H]3[C@@H]2CO[C@@H]3c2cc(OC)c(O)c(OC)c2)cc(OC)c1O [SYRINGARESINOL] |  | 
128 | COc1cc(-c2oc3cc(OC)c(OC)c(OC)c3c(=O)c2OC)cc(OC)c1OC |  | 
